Calls of active or inactive are those of the source.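 The calls were made as follows, unless noted: active = GFP response above 150% of the DMSO level; inconclusive = fewer than 70 events counted for a yeast strain; inactive = the rest.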

Test [1] is described as follows: hit retest on RPL19A-GFP reporter strain – cell-based, S. cerevisiae, flow cytometry, cherry picks, mother/daughter gates, confirmation (AID 2270;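 active = GFP response below 50% of the DMSO control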). To be noted: 3 h, at 10 µM, stronger effect = lower value, 100 = same GFP as DMSO wells. For orientation: A flow cytometer gives signals particle by particle.
Test [2] is described as follows: yeast TOR pathway reporter LAP4-GFP change – cell-based, cherry picks, flow cytometry, mother/daughter gates, confirmation (AID 2271;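 active = GFP response above 150% of the DMSO control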;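 also: ratio of sample to DMSO plate mean so 100% equals DMSO level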). As to conditions: S. cerevisiae LAP4-GFP strain, 3 h, at 10 µM, stronger effect = higher value, 100 means same as DMSO control. The essentials:
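System: GFP-fusion yeast strain | Input: Yeast cells seeded at OD600 of 0.2 | Technique: HT flow cytometry, GFP fluorescence channel | Read-out: % GFP response vs DMSO | Dosing: Single test-compound dose, 10 µM final | Controls: Positive rapamycin (400 ng/mL), negative DMSO | Times: 3 h treatment at 30 °C with rotation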

Test [3] can be described thus: TOR pathway reporter MEP2-GFP, retest of hits – S. cerevisiae, flow cytometry GFP, cherry picks, confirmation (AID 2272;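 active = GFP response above 150% of the DMSO control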;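 also: ratio of well signal to plate DMSO mean so 100% equals DMSO level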). As to conditions: S. cerevisiae MEP2-GFP strain, 3 h, at 10 µM, stronger effect = higher value.
The nature of test [4]: yeast AGP1-GFP fluorescence change, single-dose – cell-based, flow cytometry, S. cerevisiae, cherry picks, confirmation (AID 2273).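 Also: median GFP channel fluorescence over the whole cell population gate.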 To be noted: S. cerevisiae AGP1-GFP strain, 3 h, at 10 µM.
Test [5] can be described thus: TOR pathway CIT2 reporter hit retest – S. cerevisiae, GFP fusion, cherry picks, mother/daughter gates, confirmation (AID 2274). To be noted: S. cerevisiae CIT2-GFP strain, flow cytometry, 3 h, at 10 µM, stronger effect = higher value.
Where [6] appears, read: measured here: daughter cell gate.
The mark [7] stands for this setting: measured here: mother cell gate.
Setting [8] is: measured here: daughter cell gate response.
Setting [9] is: measured here: mother cell gate response.

Take `COc1ccc(CCNc2nc(-c3sc(C)nc3C)cs2)cc1OC`: the GFP response vs DMSO was 96.6% (inactive) in test [1], 97.6% in test [1] (setting [6]), 95.4% in test [1] (setting [7]) and 102% (inactive) in test [3]. The figures for the GFP response relative to DMSO in test [2], in test [2] (setting [8]) and in test [2] (setting [9]) were 106% (inactive), 104% and 105%, respectively. For the same compound, the GFP response, % of DMSO in test [4] is 93.7% (inactive); in test [5], 101% (inactive); in test [5] (setting [6]), 103%; in test [5] (setting [7]), 99.7%.
For the compound `Cc1ccccc1NC(=O)c1ccccc1O`, the GFP response vs DMSO in test [1] is 94% (inactive); in test [1] (setting [6]) it was 92.9%; in test [1] (setting [7]), 94%; in test [3] it was 101% (inactive). The GFP response relative to DMSO in test [2] was 106% (inactive); in test [2] (setting [8]), 101%; in test [2] (setting [9]), 108%. The GFP response, % of DMSO in test [4] was 93.8% (inactive); in test [5], 100% (inactive); in test [5] (setting [6]), 97.4%; in test [5] (setting [7]), 98.1%.
For the compound `CN(Cc1ccccc1)S(=O)(=O)c1ccc(C(=O)Nc2nnc(C3CC3)o2)cc1`, the GFP response vs DMSO in test [1] is 103% (inactive); in test [1] (setting [6]), 102%; in test [1] (setting [7]), 105%; in test [3], 96.8% (inactive). Moreover, the GFP response relative to DMSO was 98.2% (inactive) in test [2], 99.1% in test [2] (setting [8]) and 97.3% in test [2] (setting [9]). For the same compound, the GFP response, % of DMSO in test [4] was 99.2% (inactive); in test [5], 102% (inactive); in test [5] (setting [6]), 103%; in test [5] (setting [7]), 102%.
For `Cc1ccc2nc(/C(C#N)=C/c3ccc(O)c(O)c3)[nH]c2c1`, the GFP response vs DMSO in test [1] was 103% (inactive); in test [1] (setting [6]) it was 102%; in test [1] (setting [7]) it was 105%; in test [3], 230% (active). In addition, the values for the GFP response relative to DMSO in test [2], in test [2] (setting [8]) and in test [2] (setting [9]) were 123% (inactive), 110% and 133%, respectively. Besides, the GFP response, % of DMSO is 102% (inactive) in test [4], 128% (inactive) in test [5], 114% in test [5] (setting [6]) and 140% in test [5] (setting [7]).
For `COc1ccc(-c2nn(-c3ccccc3)cc2C(=O)NC(=S)NNC(=O)c2ccncc2)cc1`, the GFP response vs DMSO in test [1] is 100% (inactive); in test [1] (setting [6]) it was 101%; in test [1] (setting [7]), 98.3%; in test [3], 101% (inactive). The figures for the GFP response relative to DMSO in test [2], in test [2] (setting [8]) and in test [2] (setting [9]) were 105% (inactive), 108% and 105%, respectively. In addition, the GFP response, % of DMSO was 101% (inactive) in test [4], 107% (inactive) in test [5], 108% in test [5] (setting [6]) and 104% in test [5] (setting [7]).
With `Cc1c([N+](=O)[O-])cnc(Sc2ccccc2)c1[N+](=O)[O-]`, the GFP response vs DMSO in test [1] is 100% (inactive); in test [1] (setting [6]), 96.9%; in test [1] (setting [7]) it was 98.9%; in test [3], 102% (inactive). Moreover, the GFP response relative to DMSO in test [2] is 124% (inactive); in test [2] (setting [8]) it was 120%; in test [2] (setting [9]) it was 127%. Also, the GFP response, % of DMSO in test [4] was 97.6% (inactive); in test [5], 101% (inactive); in test [5] (setting [6]) it was 101%; in test [5] (setting [7]), 99.7%.
Regarding `COc1ccc(S(=O)(=O)N2Cc3ccccc3CC2C(=O)O)cc1OC` (stereo unspecified), the GFP response vs DMSO in test [1] was 97% (inactive); in test [1] (setting [6]), 97%; in test [1] (setting [7]), 97.1%; in test [3], 104% (inactive). Moreover, the GFP response relative to DMSO is 98.8% (inactive) in test [2], 96.5% in test [2] (setting [8]) and 98.5% in test [2] (setting [9]). Moreover, the GFP response, % of DMSO in test [4] was 102% (inactive); in test [5], 99.3% (inactive); in test [5] (setting [6]), 100%; in test [5] (setting [7]) it was 99.1%.
With `CCCN(c1ccccc1F)S(=O)(=O)c1cc(-c2cc(C)no2)ccc1OC`, the GFP response vs DMSO was 95.6% (inactive) in test [1], 95.6% in test [1] (setting [6]), 96.1% in test [1] (setting [7]) and 102% (inactive) in test [3]. In addition, the GFP response relative to DMSO in test [2] is 97.9% (inactive); in test [2] (setting [8]) it was 96%; in test [2] (setting [9]) it was 98.3%. Further, the GFP response, % of DMSO in test [4] is 95.6% (inactive); in test [5] it was 95.5% (inactive); in test [5] (setting [6]) it was 95.4%; in test [5] (setting [7]) it was 95%.
As to `CCC(=O)Nc1cccc(C(=O)/C=C/c2cc(Br)ccc2OC)c1`, the GFP response vs DMSO is 98.8% (inactive) in test [1], 99.2% in test [1] (setting [6]), 97.7% in test [1] (setting [7]) and 104% (inactive) in test [3]. In addition, the GFP response relative to DMSO in test [2] was 103% (inactive); in test [2] (setting [8]), 98.7%; in test [2] (setting [9]), 110%. The GFP response, % of DMSO in test [4] was 97.2% (inactive); in test [5] it was 93.9% (inactive); in test [5] (setting [6]) it was 94.8%; in test [5] (setting [7]), 91.2%.
Consider `CCCc1[nH]nc2c1C(c1ccc(Br)s1)C(C#N)=C(N)O2` (stereo unspecified), for which the GFP response vs DMSO in test [1] was 96.2% (inactive); in test [1] (setting [6]), 96.7%; in test [1] (setting [7]), 95.4%; in test [3], 122% (inactive). For the same compound, the GFP response relative to DMSO is 137% (inactive) in test [2], 136% in test [2] (setting [8]) and 137% in test [2] (setting [9]). For the same compound, the GFP response, % of DMSO is 105% (inactive) in test [4], 101% (inactive) in test [5], 101% in test [5] (setting [6]) and 102% in test [5] (setting [7]).
For `COc1cc(/C=C/c2ccc3c(Br)cc(Br)c(O)c3n2)ccc1O`, the GFP response vs DMSO is 101% (inactive) in test [1], 107% in test [1] (setting [6]), 102% in test [1] (setting [7]) and 108% (inactive) in test [3]. Besides, the GFP response relative to DMSO was 107% (inactive) in test [2], 106% in test [2] (setting [8]) and 108% in test [2] (setting [9]). Further, the GFP response, % of DMSO was 98.6% (inactive) in test [4], 99.7% (inactive) in test [5], 105% in test [5] (setting [6]) and 89.8% in test [5] (setting [7]).
Turning to `COc1ccc(Br)cc1/C=C/C(=O)c1ccc(NC(C)=O)cc1`, the GFP response vs DMSO in test [1] is 100% (inactive); in test [1] (setting [6]) it was 98.4%; in test [1] (setting [7]) it was 97.7%; in test [3], 101% (inactive). Also, the GFP response relative to DMSO in test [2] is 89.4% (inactive); in test [2] (setting [8]), 89.8%; in test [2] (setting [9]) it was 92.3%. Moreover, the GFP response, % of DMSO is 98.6% (inactive) in test [4], 98.6% (inactive) in test [5], 101% in test [5] (setting [6]) and 96% in test [5] (setting [7]).
In the case of `Cc1ccc(/C=C2/NC(=O)N(Cc3ccccc3)C2=O)o1`, the GFP response vs DMSO in test [1] was 98.4% (inactive); in test [1] (setting [6]), 99.8%; in test [1] (setting [7]) it was 98.8%; in test [3], 101% (inactive). Moreover, the values for the GFP response relative to DMSO in test [2], in test [2] (setting [8]) and in test [2] (setting [9]) were 112% (inactive), 110% and 113%, respectively. Also, the GFP response, % of DMSO was 101% (inactive) in test [4], 103% (inactive) in test [5], 105% in test [5] (setting [6]) and 101% in test [5] (setting [7]).
Take `CC(=O)Nc1ccc(NC(=O)c2nc(S(=O)(=O)Cc3ccccc3)ncc2Cl)cc1`: the GFP response vs DMSO in test [1] was 98.5% (inactive); in test [1] (setting [6]), 99.8%; in test [1] (setting [7]) it was 96.9%; in test [3], 110% (inactive). In addition, the GFP response relative to DMSO is 106% (inactive) in test [2], 105% in test [2] (setting [8]) and 105% in test [2] (setting [9]). Further, the GFP response, % of DMSO in test [4] was 96.8% (inactive); in test [5], 100% (inactive); in test [5] (setting [6]) it was 101%; in test [5] (setting [7]), 99.3%.
Consider `CCc1noc(C)c1C(=O)Nc1nc(-c2cc(C)ccc2C)c(C)s1`, for which the GFP response vs DMSO was 103% (inactive) in test [1], 103% in test [1] (setting [6]), 103% in test [1] (setting [7]) and 100% (inactive) in test [3]. Besides, the GFP response relative to DMSO is 95% (inactive) in test [2], 95.6% in test [2] (setting [8]) and 99.3% in test [2] (setting [9]). For the same compound, the GFP response, % of DMSO in test [4] was 94.1% (inactive); in test [5], 106% (inactive); in test [5] (setting [6]), 99.7%; in test [5] (setting [7]), 107%.
`C[C@@H](C(=O)Nc1nc2ccc(F)cc2s1)N1C(=O)C2CC=CCC2C1=O` (stereo partly specified): the GFP response vs DMSO in test [1] is 98.7% (inactive); in test [1] (setting [6]) it was 97.8%; in test [1] (setting [7]) it was 98.5%; in test [3], 102% (inactive). Besides, the GFP response relative to DMSO in test [2] was 103% (inactive); in test [2] (setting [8]), 101%; in test [2] (setting [9]) it was 104%. Besides, the GFP response, % of DMSO is 99.7% (inactive) in test [4], 101% (inactive) in test [5], 100% in test [5] (setting [6]) and 100% in test [5] (setting [7]).

The values are drawn from PubChem BioAssay.
